# ChEMBL document CHEMBL4725371, “A Novel Redox Modulator Induces a GPX4-Mediated Cell Death That Is Dependent on Iron and Reactive Oxygen Species” (J Med Chem, 2020)
# Active and inactive are the calls of the source. No cut-off for these calls is given here.
# Legend:
# PANC-1 [1] = test: Cytotoxicity against human PANC-1 cells measured after 72 hrs by MTT assay; format: functional, cell-based; details: PANC-1, 72 h
# How it was run: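 Cells were kept in RPMI 1640 with 10% FBS at 37 °C, 5% CO₂, under 35 passages. Cells were seeded, attached overnight and treated with compound or DMSO for 72 h. MTT was added at 0.3 mg/mL for 3 h, then dissolved in DMSO and read as absorbance at 570 nm. IC50 was fitted from the curve. Values are mean ± sd of three independent experiments.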
# PANC-1 [2] = test: Induction of reactive oxygen species in human PANC-1 cells at 10 uM measured after 1 hr by CM-H2DCFDA dye based fluorescence assay; format: functional, cell-based
# How it was run: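 1.8 × 10⁴ cells per well were attached overnight, then loaded with 10 μM CM-H2DCFDA in HBSS for 40 min at 37 °C and washed. Compounds were added in HBSS. Fluorescence was read at Ex 483 / Em 530 nm. TBHP was the positive control. NAC at 3 mM was used where stated.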
# MIA PaCa-2 [3] = test: Cytotoxicity against human MIA PaCa-2 cells measured after 72 hrs in presence of N-acetylcysteine by MTT assay; format: functional, cell-based; details: MIA PaCa-2, 72 h
# MIA PaCa-2 [4] = test: Inhibition of colony formation in human MIA PaCa-2 cells at 0.5 uM measured after 7 to 9 days in presence of iron chelator deferoxamine by crystal violet staining based assay; format: functional, cell-based; details: time day 7-9
# How it was run: (§1)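 Cells seeded overnight in 96-well plates at 300 cells/well (MIA PaCa-2) or 600 cells/well (BxPC-3), in RPMI 1640 with 10% FBS. Inhibitor added 1 h before compound, then continuous exposure for 7–9 days until control wells were 80–90% confluent. Stained with 0.05% crystal violet for 30 min, imaged after overnight drying and quantified.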
# MIA PaCa-2 [5] = test: Inhibition of colony formation in human MIA PaCa-2 cells at 0.4 to 0.8 uM measured after 7 to 9 days in presence of iron chelator deferasirox by crystal violet staining based assay; format: functional, cell-based; details: dose microM 0.4-0.8, time day 7-9; how it was run: as §1
# MIA PaCa-2 [6] = test: Inhibition of colony formation in human MIA PaCa-2 cells at 0.5 uM measured after 7 to 9 days in presence of ferroptosis inhibitor liproxstatin-1 by crystal violet staining based assay; format: functional, cell-based; details: time day 7-9; how it was run: as §1
# MIA PaCa-2 [7] = test: Inhibition of colony formation in human MIA PaCa-2 cells at 0.4 to 0.8 uM measured after 7 to 9 days in presence of autophagy inhibitor chloroquine by crystal violet staining based assay; format: functional, cell-based; details: dose microM 0.4-0.8, time day 7-9; how it was run: as §1
# MIA PaCa-2 [8] = test: Induction of ferroptosis in human MIA PaCa-2 cells assessed as increase in lipid peroxidation measured after 24 hrs by C11-BODIPY dye based fluorescence assay; format: functional, cell-based
# How it was run: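 MIA PaCa-2 cells were treated for the set time, then given 10 μM C11-BODIPY for 30 min at 37 °C and washed. Fluorescence was read at 581/591 nm (reduced dye) and 488/510 nm (oxidized dye). The intensity ratio was compared by unpaired t-test.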
# MIA PaCa-2 [9] = test: Down regulation of LRPPRC expression in human MIA PaCa-2 cells at 3 times IC50 measured after 4 hrs by proteomics analysis; format: functional, cell-based
# [10] = target: T1, Phospholipid hydroperoxide glutathione peroxidase GPX4 (Homo sapiens) (UniProt P36969); test: Binding affinity to GPX4 in human PANC-1 cells assessed as protein destabilization by measuring reduction in melting temperature at 100 uM measured after 1 hr by thermal shift assay; format: cell-based
# T1 sequence (whole entry): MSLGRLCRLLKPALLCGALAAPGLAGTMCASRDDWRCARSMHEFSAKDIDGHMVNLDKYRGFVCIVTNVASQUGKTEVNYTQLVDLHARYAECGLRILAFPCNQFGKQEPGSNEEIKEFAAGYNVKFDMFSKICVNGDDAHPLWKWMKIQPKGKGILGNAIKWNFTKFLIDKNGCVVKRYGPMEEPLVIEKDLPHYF
# BXPC-3 = test: Inhibition of colony formation in human BXPC-3 cells at 0.375 uM measured after 7 to 9 days in presence of GPX4 inhibitor RSL3 by crystal violet staining based assay; format: functional, cell-based; details: time day 7-9; how it was run: as §1
# PANC-1 [11] = test: Down regulation of LRPPRC expression in human PANC-1 cells at 3 times IC50 measured after 1 to 24 hrs by proteomics analysis; format: functional, cell-based; details: time hrs 1-24
# PANC-1 [12] = test: Synergistic inhibition of colony formation in human PANC-1 cells at 0.25 to 0.5 uM measured after 24 hrs in presence of olaparib by crystal violet staining based assay; format: functional, cell-based; details: dose microM 0.25-0.5, time 24.0 hrs
# How it was run: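 Colony formation in 96-well plates seeded at 300 (MIA PaCa-2) or 600 (PANC-1) cells/well. Napabucasin, As2O3 or olaparib added 1 h before test compound; drugs on cells 24 h. Plates kept until controls were 80–90% confluent (7–9 days), then stained with 0.05% crystal violet and quantified. Synergy scored by HSA and Bliss models.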
# [13] = Half life in mouse plasma at 500 uM by LC-MS/MS analysis; format: ADME, cell-free; details: 500 µM
# How it was run: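 Compound (500 μM DMSO stock) was added at 1 μL per 500 μL pooled plasma. Samples were taken at 0, 0.17, 0.5, 1, 2 and 4 h and centrifuged at 3500 g for 10 min. Supernatant was run by LC-MS/MS. t1/2 came from the slope of ln(compound/internal standard peak area) against time.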
# [14] = Plasma concentration in CD-1 mouse at 20 mg/kg, po measured after 7 hrs by LC-MS/MS analysis; format: ADME, organism-based
# How it was run: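 CD-1 mice dosed IP at 10 mg/kg or PO at 20 mg/kg, n=2 per route. Blood taken with heparinized pipettes at 0.5, 2, 4 and 7 h and spun at 15,000 rpm for 10 min. Plasma stored at −80 °C, then measured by LC-MS/MS.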
# CT26 = test: Antitumor activity against mouse CT26 cells implanted in Balb/c mouse assessed as tumor shrinkage at 20 mg/kg, ip; format: functional, organism-based
# How it was run: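 Female Balb/c mice aged 5–6 weeks, implanted subcutaneously in right flank with 1 × 10⁶ CT-26 cells in DPBS. Dosing began 7 days later with randomisation (n = 5/group, mean tumour 97–117 mm³). IV dosing was 3 times weekly and IP dosing was given. Vehicle control given daily IP. Mice were euthanised four hours post-dose after 17 days of dosing.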
# [15] = Drug metabolism in mouse plasma assessed as 6-[4-[(3S,5R)-3,5-dihydroxy-4-methyl-piperazin-1-yl]anilino]quinazoline-5,8-dione formation at 500 uM measured after 0.5 hrs by LC-MS/MS analysis; format: ADME, cell-free
# How it was run: (§2)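 Compound (500 μM DMSO stock, 1 μL per 500 μL) was incubated in pooled mouse plasma. Samples were taken at 0.5 h and metabolites identified by LC-MS/MS.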
# [16] = Drug metabolism in mouse plasma assessed as 7-hydroxy-6-[4-(4-methylpiperazin-1-yl)anilino]-6,7-dihydroquinazoline-5,8-dione formation at 500 uM measured after 0.5 hrs by LC-MS/MS analysis; format: ADME, cell-free; how it was run: as §2
# [17] = Drug metabolism in mouse plasma assessed as 2-amino-3-[6-[4-(4-methylpiperazin-1-yl)anilino]-5,8-dioxo-quinazolin-7-yl]sulfanyl-propanoic acid formation at 500 uM measured after 0.5 hrs by LC-MS/MS analysis; format: ADME, cell-free; how it was run: as §2
# [18] = Drug metabolism in mouse plasma assessed as 5,8-dimethoxy-N-[4-(4-methylpiperazin-1-yl)phenyl]quinazolin-6-amine formation at 500 uM measured after 0.5 hrs by LC-MS/MS analysis; format: ADME, cell-free; how it was run: as §2
structure (smiles),measurement,setting,value
CN1CCN(c2ccc(NC3=CC(=O)c4ncncc4C3=O)cc2)CC1,IC50,PANC-1 [1],340 nM
same,Activity,PANC-1 [2],Active
same,IC50,MIA PaCa-2 [3],1110 nM
same,inhibition,MIA PaCa-2 [4],inactive
same,inhibition,MIA PaCa-2 [5],inactive
same,inhibition,MIA PaCa-2 [6],inactive
same,inhibition,MIA PaCa-2 [7],Active
same,Activity,MIA PaCa-2 [8],Dose-dependent effect
same,Activity,MIA PaCa-2 [9],Active
same,Activity,[10],Active
same,inhibition,BXPC-3,inactive
same,Activity,PANC-1 [11],inactive
same,inhibition,PANC-1 [12],Active
same,t1/2,[13],6 min
same,concentration at 7 h,[14],23.3 ng/mL
same,Activity,CT26,Active
same,Drug metabolism,[15],Metabolite_Detected
same,Drug metabolism,[16],Metabolite_Detected
same,Drug metabolism,[17],Metabolite_Detected
same,Drug metabolism,[18],Metabolite_Detected
